Data taken from publication PMC10441566 (Acta biomaterialia, 2022).

Key:
[1] = Microscale thermophoresis; assay type: binding; details: MST; for Hill coefficient / cooperativity factor (n) of binding with CS: Hill fit, n > 1 positive, n < 1 negative cooperativity
Procedure, shortened: (§1)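 Peptide labeled with 5-FAM at the N-terminus was spun at 14,000 g for 10 min, then used at 200 nM. MST was run at 50% excitation and 40% MST power, room temperature, with 20 s traces. A Hill fit of ΔF_Norm gave Kd and n. n=3 independent runs, mean ± SD.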

[2] = solute concentration inside cartilage relative to surrounding bath; cited from earlier work
[3] = Equilibrium intra-cartilage uptake of CPCs in bovine cartilage explants; details: 30 μM CPC, 24 h, 37°C; for Intra-cartilage uptake in presence of HA (comparison between CPCs): 3 mg/ml HA; for Intra-cartilage uptake in presence of BSA (comparison between CPCs) / Intra-cartilage equilibrium uptake ratio (RU): 12 mg/ml BSA; for Intra-cartilage equilibrium uptake ratio (RU): Healthy (simulated) SF: 3 mg/ml HA, 0.1 mg/ml DLPC in PBS pH 7.4, bath fluorescence, mean, n >= 6; for Reduction of intra-cartilage uptake in Healthy SF relative to PBS: Healthy SF vs PBS
[4] = Microscale thermophoresis; assay type: binding; details: MST, HA titrated up to 2 μM (physiological SF concentration)
[5] = over 7-days desorption period; cited from earlier work
[6] = assay type: in vivo; details: quadriceps and patellar tendon, fat pad; rat, 24 h after IA injection, Cy5 label
Procedure, shortened: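 Healthy male Wistar rats (8–10 weeks, 350–400 g) received 50 μl of 300 μM Cy5-labeled test peptide intra-articularly through the patellar tendon, with saline controls. Legs were flexed to spread the dose, and rats were killed at 24 h. Harvested knee tissues were imaged by confocal microscopy at 10X, with Z-stacks reconstructed to X-Z sections for penetration depth. N=6 joints per treatment.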

[7] = target: γ-Globulin; assay: Microscale thermophoresis; assay type: binding, bovine; details: MST; for Hill coefficient / cooperativity factor (n) of binding with γ-Globulin: Hill fit
Procedure, shortened: as §1

| Substance | Binding with CS-GAG compared with CPC +N [1] | Hill coefficient / cooperativity factor (n) of binding with CS [1] | Intra-cartilage uptake [2] | Intra-cartilage uptake in presence of HA (comparison between CPCs) [3] | Intra-cartilage uptake in presence of BSA (comparison between CPCs) [3] | Intra-cartilage equilibrium uptake ratio (RU) ([3]; 12 mg/ml γ-Globulin) | Reduction of intra-cartilage uptake in Healthy SF relative to PBS [3] [x] | Binding with HA as ligand [4] | Retained within cartilage [5] [%] | Confocal fluorescence signal in less GAG-rich tissues [6] | Kd with γ-Globulin, fold lower than that of CPC +14N [7] [x] | Hill coefficient / cooperativity factor (n) of binding with γ-Globulin [7] | Intra-cartilage uptake in presence of phospholipids (DLPC), comparison ([3]; 0.1 mg/ml DLPC) | Intra-cartilage uptake relative to CPC +14A (fold higher) ([3]; 12 mg/ml γ-Globulin) [x] | Intra-cartilage uptake relative to CPC +14A (fold higher) ([3]; Healthy SF) [x] | Intra-cartilage uptake relative to CPC +14A (fold higher) ([3]; OA SF) [x] |
| --- | --- | --- | --- | --- | --- | --- | --- | --- | --- | --- | --- | --- | --- | --- | --- | --- |
| (AK)7AFAFAF [CPC +F] | stronger binding | 1.6 |  |  |  |  |  |  |  |  |  |  |  |  |  |  |
| (AK)7ANANAN [CPC +N] |  | 0.8 |  |  |  |  |  |  |  |  |  |  |  |  |  |  |
| RRRR(AARRR)3 R [CPC +14A] |  |  | 350 | no significant difference | no significant difference | 80 | 4.5 | completely unbound | > 95 | weak fluorescence signal | 1.8 | 0.67 |  |  |  |  |
| RRRR(NNRRR)3 R [CPC +14N] |  | 1.6 |  | no significant difference | no significant difference | 120 | 2.7 | completely unbound |  | weak fluorescence signal |  | 0.67 | higher uptake than CPC +14A | 2.8 | 1.5 | 2 |
